Results from ChEMBL document CHEMBL1944513, “Synthesis of novel 2-mercapto benzothiazole and 1,2,3-triazole based bis-heterocycles: their anti-inflammatory and anti-nociceptive activities” (Eur J Med Chem, 2012).
Activity calls are given as the source filed them. The rule behind the calls is not given here.

Key:
[1] = Selectivity ratio of IC50 for human recombinant COX2 to IC50 for ram seminal vesicle COX1; format: tissue-based
Outline: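 COX-1 and COX-2 purified chromatographically. Peroxidase read-out from TMPD oxidation during PGG2 to PGH2 reduction. Mix: 100 mM Tris-HCl pH 8.0, hematin, 3 mM EDTA, […], test compound; 1 min preincubation at 25 °C; started with arachidonic acid plus TMPD. Rate from absorbance rise at 603 nm over first 25 s. Ratio is IC50 COX-2/IC50 COX-1.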

Rattus norvegicus [2] = experiment: Antiinflammatory activity in Albino Wistar rat assessed as inhibition of carrageenan-induced paw edema at equimolar dosage of Ibuprofen 10 mg/kg, po administered 1 hr before carrageenan challenge measured after 3 hrs by plethysmometer; format: functional
Outline: (§1)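 Rats fasted 14 h with water only. Compounds given orally at dose equimolar to ibuprofen (10 mg/kg p.o.) 1 h before subplantar injection of 0.1 ml freshly prepared 1% carrageenan in saline into right hind paw. Control received 0.1 ml 0.9% saline orally. Change in paw volume (ml) at 3 and 5 h; % inhibition; one-way ANOVA with Dunnett's test.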

Rattus norvegicus [3] = experiment: Antiinflammatory activity in Albino Wistar rat assessed as inhibition of carrageenan-induced paw edema at equimolar dosage of Ibuprofen 10 mg/kg, po administered 1 hr before carrageenan challenge measured after 5 hrs by plethysmometer; format: functional; outline: as §1
Rattus norvegicus [4] = experiment: Antiinflammatory activity in Albino Wistar rat assessed as inhibition of carrageenan-induced paw edema at equimolar dosage of Ibuprofen 10 mg/kg, po administered 1 hr before carrageenan challenge by plethysmometer; format: functional, organism-based; set-up: dose 10 mg/kg; details: TDE = time-dependent effect, at 10 mg/kg; outline: as §1
Mus musculus [5] = experiment: Analgesic activity in mouse assessed as inhibition of acetic acid-induced writhing at equimolar dosage of Ibuprofen 10 mg/kg, po administered 30 mins before to acetic acid challenge measured for 20 mins relative to control; format: functional, organism-based; set-up: dose 10 mg/kg; details: at 10 mg/kg
Outline: (§2)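 Writhing induced in mice by intraperitoneal 0.6% (v/v) acetic acid (80 mg/kg). Compounds given orally at dose equimolar to ibuprofen 10 mg/kg, 30 min before stimulus; ibuprofen 10 mg/kg orally as reference. Six animals per group.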

Rattus norvegicus [6] = experiment: Ulcerogenicity in Albino Wistar rat assessed as gastric ulceration at equimolar dosage of Ibuprofen 30 mg/kg, po relative to control; format: toxicity, organism-based, Stomach; set-up: dose 30 mg/kg, route oral; details: in vivo
Outline: (§3)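 Oral dosing at three times the anti-inflammatory dose: ibuprofen 30 mg/kg or equimolar test compound. Three animals per group, sacrificed afterwards. Stomach wall sections stained with haematoxylin-eosin and examined at 10x and 40x for mucosal, submucosal and epithelial damage.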

Mus musculus [7] = experiment: Ulcerogenicity in mouse assessed as gastric ulceration at equimolar dosage of Ibuprofen 30 mg/kg, po relative to control; format: toxicity, organism-based, Stomach; set-up: dose 30 mg/kg, route oral; details: in vivo
Mus musculus [8] = experiment: Analgesic activity in mouse assessed as inhibition of acetic acid-induced writhing at 10 mg/kg, po administered 30 mins before to acetic acid challenge measured for 20 mins relative to control; format: functional, organism-based; set-up: dose 10 mg/kg; outline: as §2
Rattus norvegicus [9] = experiment: Antiinflammatory activity in Albino Wistar rat assessed as inhibition of carrageenan-induced paw edema at 10 mg/kg, po administered 1 hr before carrageenan challenge measured after 3 hrs by plethysmometer; format: functional; outline: as §1
Rattus norvegicus [10] = experiment: Antiinflammatory activity in Albino Wistar rat assessed as inhibition of carrageenan-induced paw edema at 10 mg/kg, po administered 1 hr before carrageenan challenge measured after 5 hrs by plethysmometer; format: functional; outline: as §1
Rattus norvegicus [11] = experiment: Ulcerogenicity in Albino Wistar rat assessed as gastric ulceration at 30 mg/kg, po relative to untreated control; format: toxicity, organism-based, Stomach; set-up: dose 30 mg/kg, route oral; details: in vivo; outline: as §3
Mus musculus [12] = experiment: Ulcerogenicity in mouse assessed as gastric ulceration at 30 mg/kg, po relative to untreated control; format: toxicity, organism-based, Stomach; set-up: dose 30 mg/kg, route oral; details: in vivo

Row | SMILES | inhibition in vivo (Rattus norvegicus [2]) [%] | inhibition in vivo (Rattus norvegicus [3]) [%] | further results
1 | Clc1ccc(-n2cc(CSc3nc4ccccc4s3)nn2)cc1 | 50 | 43.4 | Ratio IC50 [1]: 14.9
2 | Brc1ccc(-n2cc(CSc3nc4ccccc4s3)nn2)cc1 | 75 | 59.2 | inhibition (Rattus norvegicus [4]): tde; inhibition (Mus musculus [5]): Active; Activity (Rattus norvegicus [6]): Non-toxic; Activity (Mus musculus [7]): Non-toxic
3 | Clc1cccc(-n2cc(CSc3nc4ccccc4s3)nn2)c1 | 35 | 39.6 | –
4 | Fc1ccc(-n2cc(CSc3nc4ccccc4s3)nn2)cc1 | 77.8 | 81.1 | Ratio IC50 [1]: 0.441; inhibition (Rattus norvegicus [4]): tde; inhibition (Mus musculus [5]): Active; Activity (Rattus norvegicus [6]): Non-toxic; Activity (Mus musculus [7]): Non-toxic
5 | CC1(C)O[C@H]2OC(Cn3cc(CSc4nc5ccccc5s4)nn3)[C@@H]3OC(C)(C)O[C@@H]3[C@@H]2O1 (stereo partly specified) | 59.7 | 56.6 | Ratio IC50 [1]: 1.53
6 | c1ccc(-n2cc(CSc3nc4ccccc4s3)nn2)cc1 | 46.7 | 32.1 | –
7 | CC(C)Cc1ccc(C(C)C(=O)O)cc1 (stereo unspecified) [IBUPROFEN] | – | – | inhibition (Mus musculus [8]): Active; inhibition in vivo at 10 mg/kg (Rattus norvegicus [9]): 69.5%; inhibition in vivo at 10 mg/kg (Rattus norvegicus [10]): 71.7%; Activity (Rattus norvegicus [11]): Toxic; Activity (Mus musculus [12]): Toxic
8 | O=[N+]([O-])c1ccc(-n2cc(CSc3nc4ccccc4s3)nn2)cc1 | 75 | 65.5 | inhibition (Rattus norvegicus [4]): tde; inhibition (Mus musculus [5]): Active; Activity (Rattus norvegicus [6]): Non-toxic; Activity (Mus musculus [7]): Non-toxic
9 | Clc1ccccc1-n1cc(CSc2nc3ccccc3s2)nn1 | 83.3 | 78.1 | inhibition (Rattus norvegicus [4]): tde; inhibition (Mus musculus [5]): Active; Activity (Rattus norvegicus [6]): Non-toxic; Activity (Mus musculus [7]): Non-toxic
10 | O=[N+]([O-])c1cccc(-n2cc(CSc3nc4ccccc4s3)nn2)c1 | 11.7 | 21.5 | Ratio IC50 [1]: 5.21
11 | Cc1ccccc1-n1cc(CSc2nc3ccccc3s2)nn1 | 47.3 | 43.4 | –
12 | Cc1ccc(-c2cc(C(F)(F)F)nn2-c2ccc(S(N)(=O)=O)cc2)cc1 | – | – | Ratio IC50 [1]: 0.0028
13 | O[C@@H]1[C@H](O)[C@@H](O)OC(Cn2cc(CSc3nc4ccccc4s3)nn2)[C@@H]1O (stereo partly specified) | 63.3 | 60.4 | –
14 | OCC(O)Cn1cc(CSc2nc3ccccc3s2)nn1 (stereo unspecified) | 56.7 | 52.8 | –
15 | c1cncc(-n2cc(CSc3nc4ccccc4s3)nn2)c1 | 64 | 56 | –
16 | CCOc1ccc(-n2cc(CSc3nc4ccccc4s3)nn2)cc1 | 38.3 | 34 | –
17 | CC1(C)OCC(Cn2cc(CSc3nc4ccccc4s3)nn2)O1 (stereo unspecified) | 53.3 | 49 | –
